Common to all, as to type: cell-based
In series [1] the test system is MCF10. As to the kind of experiment: Inhibition of DNA replicative polymerase in human MCF10A cells with UVSSA knockdown assessed as transiently alleviation of synthetic sickness phenotype at 50 ng/ml administered every 48 to 72 hrs over 26 days by FBCS assay. The note with it: time 26.0 day. In outline: (§1)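 FBCS: 250,000 shUVSSA-4 or shCONTROL MCF10A-MYC-ER cells coplated with 250,000 shRNA-free cells. Given 1 µg/ml doxycycline, 200 nM 4OHT or ethanol vehicle, and aphidicolin (top dose 50 ng/ml) or vehicle every 48–72 h for 26 d. Fluorescent fraction measured by flow cytometry at each passage; MYC ON/MYC OFF ratio calculated; n = 3.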

The subject of series [2] is MCF10. The series can be described thus: Inhibition of DNA replicative polymerase in human MCF10A cells with UVSSA knockdown assessed as increase in MYC ON/MYC OFF survival ratio at 50 ng/ml administered every 48 to 72 hrs over 26 days by FBCS assay. The note with it: time 26.0 day. The essentials:
as §1

Series [3] deals with DNA. The series can be described thus: Induction of DNA double strand breaks in human MCF10A cells assessed as significant accumulation of P-CHK1(S345) or P-RPA (S4/S8) by Western blot analysis. The note with it: MCF10. The essentials:
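Immunoblot of whole-cell lysates (RIPA buffer with protease/phosphatase inhibitors, sonicated, cleared at 4°C) from MCF10A-MYC-ER shRNA lines given 200 nM 4OHT or vehicle plus 1 µg/ml doxycycline every 3 d and harvested at day 9. β-Actin is the loading control and NCS-treated cells the DSB positive control. Signal detected by ECL on film.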

Series [4] addresses Ubiquitin carboxyl-terminal hydrolase 7 (Homo sapiens) (UniProt Q93009). The series can be described thus: Inhibition of USP7 in human MCF10A-MYC-ER cells assessed as increase in sensitization of MYC expressing cells up to 4 uM by MTT assay relative to control. The note with it: MCF10.
Series [5] shares this target. The series can be described thus: Inhibition of USP7 in human MCF10A-MYC-ER cells assessed as increase in sensitization of MYC expressing cells up to 4 uM by Clonogenic assays relative to control. The note with it: MCF10. In outline: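 Clonogenic assay: MCF10A-MYC-ER cells plated at 500 per 100-mm dish with 200 nM 4OHT or vehicle. Next day, P5091 at 0–4 µM for 24 h, then medium with 4OHT or vehicle for 10 d at 37°C. Colonies methanol-fixed, crystal violet-stained and counted; percentage survival from colony number; unpaired t test, n = 4.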

In series [6] the test system is MCF10. The series can be described thus: Inhibition of RNA polymerase 2 in human MCF10A cells with UVSSA knockdown assessed as transiently alleviation of synthetic sickness phenotype at 100 ng/ml administered every 48 to 72 hrs over 14 days by FBCS assay. The note with it: time 14.0 day.
The nature of series [7]: Toxicity in human MCF10A cells with UVSSA knockdown assessed as increase in MYC ON/MYC OFF survival ratio at 100 ng/ml administered every 48 to 72 hrs over 14 days by FBCS assay. The note with it: mcf10, 336 h, time 14 day.
In series [8] the test system is MCF10. As to the kind of experiment: Inhibition of RNA polymerase 2 in human MCF10A cells with UVSSA knockdown assessed as increase in MYC ON/MYC OFF survival ratio at 100 ng/ml administered every 48 to 72 hrs over 14 days by FBCS assay. The note with it: time 14.0 day.

The structures appear in SMILES notation. The source made the active and inactive calls. No cut-off for these calls is given here.

Sequence of Ubiquitin carboxyl-terminal hydrolase 7 (Homo sapiens) (Q93009 whole entry, looked up): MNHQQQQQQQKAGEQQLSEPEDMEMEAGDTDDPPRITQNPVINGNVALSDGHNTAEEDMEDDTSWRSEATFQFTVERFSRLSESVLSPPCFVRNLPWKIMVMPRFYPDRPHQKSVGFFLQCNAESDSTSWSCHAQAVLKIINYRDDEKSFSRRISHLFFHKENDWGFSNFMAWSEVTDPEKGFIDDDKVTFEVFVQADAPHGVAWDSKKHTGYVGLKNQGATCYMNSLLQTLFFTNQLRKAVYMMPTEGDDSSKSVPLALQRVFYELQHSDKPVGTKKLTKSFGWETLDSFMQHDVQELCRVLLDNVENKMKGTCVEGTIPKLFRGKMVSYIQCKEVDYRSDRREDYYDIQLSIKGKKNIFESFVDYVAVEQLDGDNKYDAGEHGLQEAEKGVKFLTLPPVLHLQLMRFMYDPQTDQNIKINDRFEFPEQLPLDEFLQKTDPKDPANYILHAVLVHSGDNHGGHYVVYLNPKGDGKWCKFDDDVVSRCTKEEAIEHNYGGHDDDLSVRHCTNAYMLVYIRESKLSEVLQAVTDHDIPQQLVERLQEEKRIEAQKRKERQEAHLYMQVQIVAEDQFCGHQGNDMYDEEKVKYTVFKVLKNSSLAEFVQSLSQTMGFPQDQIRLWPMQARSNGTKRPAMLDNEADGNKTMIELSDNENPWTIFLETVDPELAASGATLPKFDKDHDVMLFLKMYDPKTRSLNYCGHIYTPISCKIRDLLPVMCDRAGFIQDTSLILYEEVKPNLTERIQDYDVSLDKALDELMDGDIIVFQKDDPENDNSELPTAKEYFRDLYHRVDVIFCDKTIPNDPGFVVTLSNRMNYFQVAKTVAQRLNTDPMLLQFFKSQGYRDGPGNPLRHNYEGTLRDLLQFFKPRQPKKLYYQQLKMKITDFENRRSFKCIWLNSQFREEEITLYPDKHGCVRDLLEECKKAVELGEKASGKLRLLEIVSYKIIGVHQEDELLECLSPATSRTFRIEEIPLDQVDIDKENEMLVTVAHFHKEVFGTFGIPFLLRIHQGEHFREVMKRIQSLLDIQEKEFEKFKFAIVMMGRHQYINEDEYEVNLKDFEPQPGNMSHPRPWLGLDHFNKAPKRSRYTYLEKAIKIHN

Take `C[C@@]1(CO)[C@H](O)CC[C@@]2(C)[C@H]1CC[C@H]1C[C@@H]3C[C@@]12CC[C@]3(O)CO`: the inhibition result in series [1] and in series [2] was “inactive” in each case.

`CN[C@H]1[C@@H](O[C@@H]2C3CC#C[C@H]4O[C@@]4(C4COC(=O)O4)C#CC3=C[C@H]2OC(=O)c2c(O)ccc3c(C)cc(OC)cc23)O[C@H](C)[C@H](O)[C@@H]1O` (stereo partly drawn): the result in series [3] was Active.

With `CC(=O)c1cc([N+](=O)[O-])c(Sc2cccc(Cl)c2Cl)s1`, the fold change (FC) in series [4] came to 3. Further, in series [5], the inhibition entry was “Active”.

With `CC[C@H](C)[C@@H]1NC(=O)CNC(=O)[C@@H]2Cc3c([nH]c4cc(O)ccc34)[S@+]([O-])C[C@H](NC(=O)CNC1=O)C(=O)N[C@@H](CC(N)=O)C(=O)N1C[C@H](O)C[C@H]1C(=O)N[C@@H]([C@@H](C)[C@@H](O)CO)C(=O)N2`, the inhibition entry in series [6] and in series [8] was “Active” in each case. Also, the Activity entry in series [7] is “Toxic”.

For the origin of these results see ChEMBL document CHEMBL5712095, “The UVSSA complex alleviates MYC-driven transcription stress” (J Cell Biol, 2021).
